The source made the active and inactive calls. The rule behind the calls is not given here.
Tests used:
HL-60 [1] = experiment: Induction of apoptosis in human HL60 cells assessed as caspase9 activation using LEHD-AMC as substrate at 1 uM after 24 hrs by fluorimetry relative to control; assay type: functional
In short: (§1)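 HL-60 cells (2 x 10^6) treated 24 h, washed and lysed. Caspase-3, -8 and -9 activities in lysates measured fluorometrically with a commercial caspase fluorescent assay kit. Two independent experiments, each in duplicate.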

HL-60 [2] = experiment: Induction of apoptosis in human HL60 cells assessed as non-viable necrotic cells at 1 uM after 24 hrs using Annexin V-FITC and propidium iodide staining by flow cytometry relative to control; assay type: functional
In short: (§2)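 HL-60 cells (1 x 10^5 per 1.5 mL) treated 24 h, washed twice in PBS and stained in binding buffer with annexin V-FITC and PI. Flow cytometry with FITC in FL-1 (530 nm) and PI in FL-2 (585 nm), using quadrant statistics: lower right taken as apoptotic, upper right as post-apoptotic necrotic. Representative of three independent experiments.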

HL-60 [3] = experiment: Induction of apoptosis in human HL60 cells assessed as PARP cleavage at 1 uM after 24 hrs by Western blotting; assay type: functional, cell-based
In short: (§3)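 HL-60 cells treated 24 h and lysed in RIPA buffer on ice; protein measured by Bradford against a BSA standard. 50 µg resolved by SDS-PAGE and transferred to PVDF, blocked in 5% milk/TBST, then primary antibodies 1:1000 for 2 h and HRP secondary 1:1000 for 1 h. ECL detection with β-actin as loading control; bands quantified by densitometry.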

HL-60 [4] = experiment: Induction of apoptosis in human HL60 cells assessed as DNA ladder formation at 10 uM after 24 hrs by agarose gel electrophoresis; assay type: functional, cell-based
In short: (§4)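 Cells treated 24 h, then 2 x 10^6 cells lysed (Triton X-100 buffer, pH 8.0) with RNase at 37 °C for 90 min and proteinase-K at 50 °C for 1 h. DNA phenol/chloroform-extracted and ethanol-precipitated, then run on 1.8% agarose at 50 V for 1.5 h in TAE. Ladders viewed under UV.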

HL-60 [5] = experiment: Cell cycle arrest in human HL60 cells assessed as accumulation at G1 phase at 1 uM after 24 hrs using propidium iodide staining by flow cytometry; assay type: functional, cell-based
In short: (§5)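 HL-60 cells (1 x 10^5 per 1.5 mL) treated 24 h, then fixed in 70% cold ethanol at −20 °C overnight. RNase digestion (400 µg/ml) at 37 °C for 45 min, then propidium iodide (10 µg/ml) for 30 min. Flow cytometry on 10,000 events, FL2-A vs FL2-W, with doublet discrimination. Sub-G0 (hypodiploid) peak taken as apoptotic cells. Mean ± SD of three independent experiments.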

HL-60 [6] = experiment: Induction of apoptosis in human HL60 cells assessed as DNA ladder formation at 1 uM after 24 hrs by agarose gel electrophoresis; assay type: functional, cell-based; in short: as §4
HEp-2 = experiment: Growth inhibition of human Hep2 cells at 10 uM by sulforhodamine B assay; assay type: functional; conditions: read-out: GI
In short: (§6)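 Single-dose 10 µM screen by sulforhodamine B assay, reported as percent inhibition of cell proliferation. Cells grown in medium with 10% heat-inactivated FBS at 37 °C, 5% CO2, and treated at about 70% confluence or in log phase. Compounds dissolved in DMSO; controls received vehicle (<0.5% v/v).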

HL-60 [7] = experiment: Cell cycle arrest in human HL60 cells assessed as accumulation at G2/M phase at 1 uM after 24 hrs using propidium iodide staining by flow cytometry; assay type: functional, cell-based; in short: as §5
SiHa [8] = experiment: Induction of apoptosis in human SiHa cells assessed as DNA ladder formation at 10 uM after 24 hrs by agarose gel electrophoresis; assay type: functional, cell-based; in short: as §4
A549 = experiment: Growth inhibition of human A549 cells at 10 uM by sulforhodamine B assay; assay type: functional; conditions: read-out: GI; in short: as §6
HCT-15 = experiment: Growth inhibition of human HCT15 cells at 10 uM by sulforhodamine B assay; assay type: functional; conditions: read-out: GI; in short: as §6
HeLa = experiment: Induction of apoptosis in human HeLa cells assessed as DNA ladder formation at 10 uM after 24 hrs by agarose gel electrophoresis; assay type: functional, cell-based; in short: as §4
HL-60 [9] = experiment: Cell cycle arrest in human HL60 cells assessed as accumulation at S phase at 1 uM after 24 hrs using propidium iodide staining by flow cytometry; assay type: functional, cell-based; in short: as §5
IMR-32 = experiment: Growth inhibition of human IMR32 cells at 10 uM by sulforhodamine B assay; assay type: functional; conditions: read-out: GI; in short: as §6
SK-N-SH = experiment: Growth inhibition of human SK-N-SH cells at 10 uM by sulforhodamine B assay; assay type: functional; conditions: read-out: GI; in short: as §6
HL-60 [10] = experiment: Induction of apoptosis in human HL60 cells assessed as caspase8 activation using IETD-AFC as substrate at 1 uM after 24 hrs by fluorimetry relative to control; assay type: functional; in short: as §1
HL-60 [11] = experiment: Induction of apoptosis in human HL60 cells assessed as late apoptotic cells at 1 uM after 24 hrs using Annexin V-FITC and propidium iodide staining by flow cytometry relative to control; assay type: functional; in short: as §2
HL-60 [12] = experiment: Induction of apoptosis in human HL60 cells assessed as caspase3 activation using DEVD-AFC as substrate at 1 uM after 24 hrs by fluorimetry relative to control; assay type: functional; in short: as §1
OVCAR-5 = experiment: Growth inhibition of human OVCAR5 cells at 10 uM by sulforhodamine B assay; assay type: functional; conditions: read-out: GI; in short: as §6
HL-60 [13] = experiment: Induction of apoptosis in human HL60 cells assessed as early apoptotic cells at 1 uM after 24 hrs using Annexin V-FITC and propidium iodide staining by flow cytometry relative to control; assay type: functional; in short: as §2
DU-145 = experiment: Growth inhibition of human DU145 cells at 10 uM by sulforhodamine B assay; assay type: functional; conditions: read-out: GI; in short: as §6
HL-60 [14] = experiment: Inhibition of survivin expression in human HL60 cells at 1 uM after 24 hrs by Western blotting; assay type: functional, cell-based; in short: as §3
[15] = Growth inhibition of human 502713 cells at 10 uM by sulforhodamine B assay; assay type: functional; conditions: read-out: GI; in short: as §6
HL-60 [16] = experiment: Inhibition of NF-kappaB expression in human HL60 cells at 1 uM after 24 hrs by Western blotting; assay type: functional, cell-based; in short: as §3
HL-60 [17] = experiment: Cell cycle arrest in human HL60 cells assessed as accumulation at sub-G0 phase measuring DNA damage at 1 uM after 24 hrs using propidium iodide staining by flow cytometry (reference value: 1%); assay type: functional; in short: as §5
SW-620 = experiment: Growth inhibition of human SW620 cells at 10 uM by sulforhodamine B assay; assay type: functional; conditions: read-out: GI; in short: as §6
HL-60 [18] = experiment: Inhibition of Bcl-2 expression in human HL60 cells at 1 uM after 24 hrs by Western blotting; assay type: functional, cell-based; in short: as §3
HL-60 [19] = experiment: Induction of apoptosis in human HL60 cells assessed as decrease in mitochondrial membrane potential at 1 uM after 24 hrs using rhodamine 123 staining by flow cytometry; assay type: functional
In short: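 HL-60 cells (1 x 10^5 per 1.5 mL) treated 24 h, then stained with rhodamine-123 (5 µg/mL final) for 1 h. Washed, and propidium iodide (5 µg/mL) added just before reading. FL-1 fluorescence from 10,000 events; percentage of low Rh-123 cells taken as loss of membrane potential. Mean ± SD, n=3.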

HL-60 [20] = experiment: Induction of NO production in human HL60 cells at 1 uM after 24 hrs using DAF-2DA fluorescent dye based flow cytometric analysis; assay type: functional, cell-based
In short: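 HL-60 cells (1 x 10^5 per 1.5 mL) preloaded 30 min with 10 µM DAF-2-DA before treatment. After 24 h exposure, cells were washed and read by flow cytometry in FL-1 as NO-positive population. Mean ± SD of three independent experiments.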

HL-60 [21] = experiment: Induction of apoptosis in human HL60 cells assessed as increase of reactive oxygen species level at 1 uM after 24 hrs using DCFH-DA fluorescent dye based flow cytometric analysis relative to control; assay type: functional
In short: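 HL-60 cells (1 x 10^5 per 1.5 mL) treated 24 h, then loaded with 10 µM H2DCFDA for 30 min at 37 °C. Washed twice in PBS and read in FL-1 (530 nm). Percentage of DCF-positive cells determined; mean ± SD of three experiments.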

SiHa [22] = experiment: Growth inhibition of human SiHa cells at 10 uM by sulforhodamine B assay; assay type: functional; conditions: read-out: GI; in short: as §6
SiHa [23] = experiment: Growth inhibition of human SiHa cells after 48 hrs by MTT assay; assay type: functional, cell-based
CV-1 = experiment: Growth inhibition of african green monkey CV1 cells after 48 hrs by MTT assay; assay type: cell-based; conditions: Chlorocebus aethiops, CV-1, 48 h
HL-60 [24] = experiment: Growth inhibition of human HL60 cells after 48 hrs by MTT assay; assay type: functional, cell-based; conditions: HL-60, 48 h
[25] = Therapeutic ratio of IC50 for african green monkey CV1 cells to IC50 for human HL60 cells; assay type: ADME, cell-based, HL-60; conditions: CV1 cells and HL60 cells, read-out: Ratio IC50
HL-60 [26] = experiment: Inhibition of HSP-90 expression in human HL60 cells at 1 uM after 24 hrs by Western blotting; assay type: functional, cell-based; in short: as §3

Compound | Activity (HL-60 [1]) | Activity (HL-60 [2]) [%] | Activity (HL-60 [3]) | Activity (HL-60 [4]) | Activity (HL-60 [5]) | Activity (HL-60 [6]) | inhibition of growth at 10 µM (HEp-2) [%] | Activity (HL-60 [7]) | Activity (SiHa [8]) | inhibition of growth at 10 µM (A549) [%] | inhibition of growth at 10 µM (HCT-15) [%] | Activity (HeLa) | Activity (HL-60 [9]) | inhibition of growth at 10 µM (IMR-32) [%] | inhibition of growth at 10 µM (SK-N-SH) [%] | Activity (HL-60 [10]) | Activity (HL-60 [11]) [%] | Activity (HL-60 [12]) | inhibition of growth at 10 µM (OVCAR-5) [%] | Activity (HL-60 [13]) [%] | also measured
O=C(Nc1nc2ccc([N+](=O)[O-])cc2s1)c1cccnc1Nc1ccc(Cl)cc1Cl | inactive | 40 | Active | Active | inactive | Active | 14 | inactive | inactive | 19 | 75 | inactive | inactive | 48 | 50 | inactive | 5 | inactive | 0 | 9 | inhibition of growth at 10 µM (DU-145): 39%; inhibition (HL-60 [14]): Active; inhibition of growth at 10 µM [15]: 2%; inhibition (HL-60 [16]): inactive; Activity (HL-60 [17]): 25%; inhibition of growth at 10 µM (SW-620): 61%; inhibition (HL-60 [18]): inactive; Activity (HL-60 [19]): Active; Activity (HL-60 [20]): inactive; Activity (HL-60 [21]): inactive; inhibition of growth at 10 µM (SiHa [22]): 35%
CN1c2ccccc2S(=O)(=O)n2nc(-c3cccnc3Nc3ccc(Cl)cc3Cl)nc21 | inactive | 13 | Active | Active | inactive | Active | 0 | inactive | inactive | 15 | 27 | inactive | inactive | 47 | 16 | inactive | 3 | inactive | 23 | 7 | IC50 (SiHa [23]): > 50 µM; IC50 (CV-1): > 100 µM; IC50 (HL-60 [24]): 0.64 µM; selectivity ratio [25]: > 156; inhibition of growth at 10 µM (DU-145): 11%; inhibition (HL-60 [14]): Active; inhibition of growth at 10 µM [15]: 49%; inhibition (HL-60 [16]): inactive; Activity (HL-60 [17]): 20%; inhibition of growth at 10 µM (SW-620): 62%; inhibition (HL-60 [18]): inactive; Activity (HL-60 [20]): inactive; Activity (HL-60 [21]): inactive; inhibition of growth at 10 µM (SiHa [22]): 13%
O=C(Nc1nc2ccc([N+](=O)[O-])cc2s1)c1cccnc1Nc1ccc(F)cc1 | inactive | 45 | Active | Active | inactive | Active | 52 | inactive | inactive | 18 | 55 | inactive | inactive | 33 | 63 | inactive | 5 | inactive | 53 | 9 | IC50 (SiHa [23]): 7 µM; IC50 (CV-1): 15 µM; IC50 (HL-60 [24]): 0.3 µM; inhibition (HL-60 [26]): Active; selectivity ratio [25]: 50; inhibition of growth at 10 µM (DU-145): 51%; inhibition (HL-60 [14]): Active; inhibition of growth at 10 µM [15]: 66%; inhibition (HL-60 [16]): inactive; Activity (HL-60 [17]): 60%; inhibition of growth at 10 µM (SW-620): 67%; inhibition (HL-60 [18]): inactive; Activity (HL-60 [19]): Active; Activity (HL-60 [20]): inactive; Activity (HL-60 [21]): 16%; inhibition of growth at 10 µM (SiHa [22]): 23%

— ChEMBL document CHEMBL1926589, “2-Anilinonicotinyl linked 2-aminobenzothiazoles and [1,2,4]triazolo[1,5-b] [1,2,4]benzothiadiazine conjugates as potential mitochondrial apoptotic inducers” (Bioorg Med Chem, 2011)
